Results published in ChEMBL document CHEMBL1147746, “Structure-activity relationship studies of novel benzophenones leading to the discovery of a potent, next generation HIV nonnucleoside reverse transcriptase inhibitor” (J Med Chem, 2006).

Key:
Format in all cases: functional, organism-based
[1] = tested on: Human immunodeficiency virus 1; test: Antiviral activity against HIV1 Y181C mutant using HeLa MAGI assay; settings: Human immunodeficiency virus 1, Y181C
Procedure, shortened: (§1)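 HeLa CD4-LTR-β-gal cells infected with isogenic recombinant HIV-1 built on the HxB2 backbone and carrying the RT mutation (K103N, V106A or Y181C). Infection was read by a chemiluminescent β-galactosidase signal 3 days after infection. The IC50 is the concentration giving 50% inhibition of the signal relative to untreated controls. Cytotoxicity was run in parallel by CellTiter96; highest concentration mostly 0.5 µM.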

[2] = tested on: Human immunodeficiency virus 1; test: Antiviral activity against HIV1 V106A mutant using HeLa MAGI assay; settings: Human immunodeficiency virus 1, V106A; procedure, shortened: as §1
[3] = tested on: Human immunodeficiency virus 1; test: Antiviral activity against HIV1 K103N mutant using HeLa MAGI assay; settings: Human immunodeficiency virus 1, K103N; procedure, shortened: as §1
[4] = tested on: Human immunodeficiency virus 1; test: Antiviral activity against HIV1 3B in MT4 cells; settings: Human immunodeficiency virus 1, 3B
Procedure, shortened: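 MT4 T-cell line infected with HIV-1 IIIB (from H9/HTLV-IIIB supernatants) at 100× the inoculum giving 50% growth reduction; incubated 5 days with a range of compound concentrations. Virus cytopathic effect read by MTS staining; IC50 taken as mean of one triplicate experiment. Cytotoxicity measured in parallel on uninfected cells.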

[5] = tested on: Human immunodeficiency virus 1; test: Antiviral activity against HIV1 HxB2 using HeLa MAGI assay; settings: Human immunodeficiency virus 1, HxB2
Procedure, shortened: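 HeLa CD4-LTR-β-gal cells infected with HxB2 (from molecular clone pHxB2-D) or isogenic RT mutants; HIV-LTR-driven β-galactosidase quantified with chemiluminescent substrate 3 days post-infection. IC50 is the concentration inhibiting 50% of signal relative to untreated controls. Cytotoxicity measured in parallel by CellTiter96.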

Structure (SMILES)	IC50 [1]	IC50 [2]	IC50 [3]	IC50 [4]	IC50 [5]
Cc1cc(S(N)(=O)=O)ccc1NC(=O)COc1ccc(Cl)cc1C(=O)c1cc(Cl)cc(C#N)c1	0.7 nM	3.4 nM	1 nM	–	–
Cc1cc(S(N)(=O)=O)ccc1NC(=O)COc1ccc(Cl)cc1C(=O)c1cc(Cl)cc(Br)c1	6.9 nM	13 nM	6.1 nM	–	–
COc1cc(OC)cc(C(=O)c2cc(Cl)ccc2OCC(=O)Nc2ccc(S(N)(=O)=O)cc2C)c1	13 nM	500 nM	370 nM	–	–
Cc1cc(S(N)(=O)=O)ccc1NC(=O)COc1ccc(Cl)cc1C(=O)c1cc(C#N)cc(C(F)(F)F)c1	2 nM	5.6 nM	1.1 nM	–	–
Cc1cc(S(N)(=O)=O)ccc1NC(=O)COc1ccc(Cl)cc1C(=O)c1cccc(C#N)c1	1.5 nM	30 nM	1.5 nM	–	–
COc1ccc(NC(=O)COc2ccc(Cl)cc2C(=O)c2cc(F)cc(F)c2)cn1	–	–	72 nM	–	–
Cc1cc(N2CC[S+]([O-])CC2)ccc1NC(=O)COc1ccc(Cl)cc1C(=O)c1ccc(C#N)cc1	355 nM	1400 nM	44 nM	–	–
Cc1cc(N2CC[S+]([O-])CC2)ccc1NC(=O)COc1ccc(Cl)cc1C(=O)c1cccc(C#N)c1	6 nM	–	5 nM	–	–
Cc1cc(S(N)(=O)=O)ncc1NC(=O)COc1ccc(Cl)cc1C(=O)c1cc(Cl)cc(C#N)c1	2 nM	10 nM	5 nM	–	–
Cc1cc(NC(=O)CCN2CCOCC2)ccc1NC(=O)COc1ccc(Cl)cc1C(=O)c1cc(F)cc(F)c1	–	–	9 nM	5 nM	–
Cc1cc(N2CC[S+]([O-])CC2)ccc1NC(=O)COc1ccc(Cl)cc1C(=O)c1ccccc1	150 nM	1400 nM	100 nM	–	–
Cc1cc(C#N)cc(C(=O)c2cc(Cl)ccc2OCC(=O)Nc2ccc(S(N)(=O)=O)cc2C)c1	1.9 nM	1.4 nM	0.9 nM	–	–
Cc1cc(NCCCn2ccnc2)ccc1NC(=O)COc1ccc(Cl)cc1C(=O)c1cc(F)cc(F)c1	–	–	158 nM	37 nM	–
Cc1cc(N2CC[S+]([O-])CC2)ccc1NC(=O)COc1ccc(Cl)cc1C(=O)c1ccccc1C#N	700 nM	2000 nM	155 nM	–	–
Cc1nc(S(N)(=O)=O)ccc1NC(=O)COc1ccc(Cl)cc1C(=O)c1cc(Cl)cc(C#N)c1	3 nM	7 nM	3 nM	–	–
Cc1cc(C#N)cc(C(=O)c2cc(Cl)ccc2OCC(=O)Nc2ncc(S(N)(=O)=O)cc2C)c1	–	–	93 nM	–	–
Cc1cc(S(N)(=O)=O)ccc1NC(=O)COc1ccc(Cl)cc1C(=O)c1cc(N)cc(C#N)c1	450 nM	18 nM	140 nM	–	–

Structure (SMILES)	IC50 [1]	IC50 [2]	IC50 [3]	IC50 [4]	IC50 [5]
Cc1cc(C#N)cc(C(=O)c2cc(Cl)ccc2OCC(=O)Nc2cnc(S(N)(=O)=O)cc2C)c1	4 nM	2 nM	7 nM	–	–
Cc1ccnc2c1NC(=O)c1cccnc1N2C1CC1 [NEVIRAPINE]	10300 nM	8200 nM	5800 nM	–	–
Cc1cc(NCCCN2CCCC2)ccc1NC(=O)COc1ccc(Cl)cc1C(=O)c1cc(F)cc(F)c1	–	–	109 nM	18 nM	–
Cc1cc(S(N)(=O)=O)ccc1NC(=O)COc1ccc(Cl)cc1C(=O)c1cc(F)cc(C(F)(F)F)c1	2.9 nM	10.5 nM	2 nM	1 nM	1.4 nM
Cc1cc(C#N)cc(C(=O)c2cc(Cl)ccc2OCC(=O)Nc2ccc(S(N)(=O)=O)nc2C)c1	4 nM	3 nM	6 nM	–	–
Cc1cc(OCCCS(N)(=O)=O)ccc1NC(=O)COc1ccc(Cl)cc1C(=O)c1cc(F)cc(C(F)(F)F)c1	6 nM	–	4 nM	7 nM	3 nM
CNS(=O)(=O)c1ccc(NC(=O)COc2ccc(Cl)cc2C(=O)c2cc(F)cc(C(F)(F)F)c2)c(C)c1	–	–	2 nM	8 nM	3 nM
Cc1cc(S(N)(=O)=O)ccc1NC(=O)COc1ccc(Cl)cc1C(=O)c1cc(Br)cc(C(F)(F)F)c1	290 nM	18 nM	93 nM	–	–
Cc1cc(C)cc(C(=O)c2cc(Cl)ccc2OCC(=O)Nc2ccc(S(N)(=O)=O)cc2C)c1	3 nM	4.2 nM	3.3 nM	–	–
Cc1cc(OCCCNC(N)=O)ccc1NC(=O)COc1ccc(Cl)cc1C(=O)c1cc(F)cc(C(F)(F)F)c1	10 nM	–	4 nM	6 nM	4 nM
O=C1Nc2ccc(Cl)cc2C(C#CC2CC2)(C(F)(F)F)O1 (single isomer, unassigned) [EFAVIRENZ]	1.6 nM	1.8 nM	25 nM	–	–
Cc1cc(S(=O)(=O)N(C)C)ccc1NC(=O)COc1ccc(Cl)cc1C(=O)c1cc(F)cc(C(F)(F)F)c1	–	–	6 nM	10 nM	8 nM
CCN(CC)CCCNc1ccc(NC(=O)COc2ccc(Cl)cc2C(=O)c2cc(F)cc(F)c2)c(C)c1	–	–	96 nM	41 nM	–
O=C(COc1ccc(Cl)cc1C(=O)c1cc(F)cc(F)c1)Nc1ccc(Cl)nc1	–	–	67 nM	–	–
Cc1ccccc1NC(=O)COc1ccc(Cl)cc1C(=O)c1cc(F)cc(F)c1	25 nM	–	38 nM	25 nM	8 nM
Cc1cc(Cl)cc(C(=O)c2cc(Cl)ccc2OCC(=O)Nc2ccc(S(N)(=O)=O)cc2C)c1	3.3 nM	9.4 nM	3.6 nM	–	–
